The source of these data is ChEMBL document CHEMBL1921684, “Targeting zymogen activation to control the matriptase-prostasin proteolytic cascade” (J Med Chem, 2011).

Activity calls are given as the source filed them. The calls are words filed in the database; no cut-off is given here.

The target in experiment [1] is T1, Suppressor of tumorigenicity 14 protein (Homo sapiens) (UniProt Q9Y5Y6).
T1 sequence (whole entry): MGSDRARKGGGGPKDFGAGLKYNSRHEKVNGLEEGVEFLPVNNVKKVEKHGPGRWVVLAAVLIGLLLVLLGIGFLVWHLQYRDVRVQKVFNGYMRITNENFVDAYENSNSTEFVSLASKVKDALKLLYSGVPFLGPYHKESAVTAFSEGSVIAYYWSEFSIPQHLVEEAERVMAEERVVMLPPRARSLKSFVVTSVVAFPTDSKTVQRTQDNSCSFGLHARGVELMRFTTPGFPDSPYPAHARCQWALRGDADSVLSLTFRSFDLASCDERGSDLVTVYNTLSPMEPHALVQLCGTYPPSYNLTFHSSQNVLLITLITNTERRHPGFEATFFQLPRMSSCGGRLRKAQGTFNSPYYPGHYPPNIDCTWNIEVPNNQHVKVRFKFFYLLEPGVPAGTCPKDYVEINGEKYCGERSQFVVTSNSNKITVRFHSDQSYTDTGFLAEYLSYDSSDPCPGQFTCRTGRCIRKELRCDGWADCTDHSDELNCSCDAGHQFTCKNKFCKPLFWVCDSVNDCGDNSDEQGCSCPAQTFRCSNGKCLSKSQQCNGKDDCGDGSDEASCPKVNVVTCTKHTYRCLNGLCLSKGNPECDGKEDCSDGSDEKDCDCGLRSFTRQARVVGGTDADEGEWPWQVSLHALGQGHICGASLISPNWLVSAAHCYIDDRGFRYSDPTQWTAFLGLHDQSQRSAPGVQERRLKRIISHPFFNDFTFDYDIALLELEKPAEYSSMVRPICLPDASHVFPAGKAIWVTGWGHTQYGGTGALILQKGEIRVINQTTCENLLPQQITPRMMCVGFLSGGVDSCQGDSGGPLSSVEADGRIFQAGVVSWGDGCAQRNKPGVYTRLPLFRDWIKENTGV
The experiment can be described thus: Inhibition of acid-induced matriptase activation in human 184A1N4 cell homogenate using mAb M69 after 30 mins by Western blot analysis. The gist of the method:
(§1)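 Insoluble fraction of 184 A1N4 cell homogenates (made in PBS, collected by centrifugation) preincubated with compound in 150 mM sodium phosphate pH 6.0 for 30 min at 4 °C. Activation then induced for 20 min at room temperature. Non-reduced, unboiled samples run on 7.5% SDS-PAGE. Immunoblot probed with mAb M24 (total matriptase) or M69 (activated matriptase); chemiluminescent detection; triplicate.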
On the technique in general: Immunoblotting shows a protein as a band on a membrane.

In experiment [2] the target is T2, Suppressor of tumorigenicity 14 protein (Homo sapiens, UniProt Q9Y5Y6).
T2 sequence (Q9Y5Y6 whole entry): T1 sequence (whole entry)
The experiment in a line: Inhibition of acid-induced matriptase activation in human 184A1N4 cells using mAb M69 by cell-based ELISA like assay. The method in brief: (§2)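 184 A1N4 cells seeded at 8×10^4 cells/well 24 h ahead. Compound in pH 6.0 sodium phosphate buffer, 30 min at 4 °C, then 20 min at room temperature. Cells fixed in 4% formaldehyde with 0.1% Triton for 20 min. Activated matriptase detected with mAb M69, HRP anti-mouse IgG and TMB; A450. […] Screening used 5 μM final per compound in 1% DMSO.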
On the technique in general: An ELISA detects its analyte on a solid surface through an enzyme-linked reagent.

For experiment [3], the target named is T1, Suppressor of tumorigenicity 14 protein (Homo sapiens). The experiment in a line: Inhibition of acid-induced matriptase activation in human 184A1N4 cell homogenate using mAb M24 after 30 mins by Western blot analysis. The gist of the method:
as §1

For experiment [4] the target is unchanged. The experiment can be described thus: Inhibition of acid-induced matriptase activation in human 184A1N4 cells using mAb M69 at 5 uM by cell-based ELISA like assay. The gist of the method:
as §2

Experiment [5] has the same target. The experiment can be described thus: Inhibition of acid-induced matriptase activation in human 184A1N4 cells assessed as enzyme-HAI-1 complex using mAb M24 at 5 uM after 30 mins by Western blotting. The class given is cell-based. The gist of the method: (§3)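 Intact 184 A1N4 cells pre-treated with compound in 150 mM sodium phosphate pH 6.0 for 30 min at 4 °C, then held 20 min at room temperature to drive activation. PBS served as non-activation control and buffer alone as activation control. Cells lysed in PBS with 1 mM DTNB and 1% Triton X-100. Non-reduced, unboiled lysates run on 7.5% SDS-PAGE. Blots probed with M24 (70-kDa latent form, 120-kDa matriptase-HAI-1 complex) or M69 (activated matriptase); triplicate.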

Experiment [6] has the same target. The experiment in a line: Inhibition of acid-induced matriptase activation in human 184A1N4 cells using mAb M69 after 20 mins by Western blotting. The experiment is classed as cell-based. The gist of the method: as §3
Experiment [7] shares this target. The experiment can be described thus: Inhibition of acid-induced matriptase activation in human 184A1N4 cells using mAb M24 after 20 mins by Western blotting. The experiment is classed as cell-based. The method in brief:
as §3

For experiment [8] the target is unchanged. The experiment in a line: Inhibition of acid-induced matriptase activation in human 184A1N4 cells using mAb M69 after 20 mins by cell-based ELISA-like assay. The method in brief:
as §2

Experiment [9] has the same target. The experiment in a line: Inhibition of acid-induced matriptase activation in human 184A1N4 cells assessed as increase in 70 kDa latent matriptase using mAb M24 after 30 mins by Western blotting. The class given is cell-based. The method in brief: as §3
For experiment [10] the target is unchanged. The experiment can be described thus: Inhibition of acid-induced matriptase activation in human 184A1N4 cells assessed as increase in 70 kDa latent matriptase using mAb M24 at 5 uM after 30 mins by Western blotting. The experiment is classed as cell-based. The method in brief: as §3
Experiment [11] has the same target. The experiment can be described thus: Inhibition of acid-induced matriptase activation in human HaCaT cells using mAb M24 after 30 mins by Western blot analysis. The experiment is classed as cell-based. The method in brief: (§4)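 HaCaT keratinocytes (DMEM, 10% FBS) incubated with compound in phosphate buffer pH 6.0 for 30 min at 4 °C, then 20 min at room temperature. Controls were PBS (no activation) and buffer alone. Lysates run non-reduced on 7.5% SDS-PAGE. Immunoblots probed with M24 (total matriptase), M69 (activated matriptase) and a polyclonal anti-prostasin antibody detecting the prostasin-HAI-1 complex.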

Experiment [12] has the same target. The experiment can be described thus: Inhibition of acid-induced matriptase activation in human 184A1N4 cells assessed as decrease in 120 kDa enzyme-HAI-1 complex using mAb M24 after 30 mins by Western blotting relative to untreated control. The experiment is classed as cell-based. The method in brief:
as §3

Experiment [13] shares this target. The experiment in a line: Inhibition of acid-induced matriptase activation in human 184A1N4 cells assessed as decrease in 120 kDa enzyme-HAI-1 complex using mAb M69 after 30 mins by Western blotting. The class given is cell-based. The gist of the method: as §3
Experiment [14] shares this target. The experiment in a line: Inhibition of acid-induced matriptase activation in human 184A1N4 cells assessed as decrease in 120 kDa enzyme-HAI-1 complex using mAb M24 at 5 uM after 30 mins by Western blotting relative to untreated control. The class given is cell-based. The method in brief:
as §3

The target is the same in experiment [15]. The experiment can be described thus: Inhibition of acid-induced matriptase-mediated prostasin activation in human HaCaT cells assessed as decrease in prostatin-HAI-1 complex after 30 mins by Western blot analysis. The experiment is classed as cell-based. The method in brief:
as §4

For experiment [16] the target is unchanged. The experiment in a line: Inhibition of acid-induced matriptase activation in human HaCaT cells using mAb M69 after 30 mins by Western blot analysis. The class given is cell-based. The gist of the method:
as §4

Turning to `O=C(C1=C(O)C(=O)N(c2nccs2)C1c1cccs1)c1cccs1` (stereo unspecified), the inhibition entry in experiment [1] and in experiment [3] was “Dose-dependent effect” in each case. Inhibition in experiment [2] was half-maximal at 9.8 µM (IC50). Besides, the inhibition result in [4] and in experiment [5] was “Active” each time.

Turning to `[Cl-].[Na+]`, the inhibition entry in experiment [6], in [7] and in [8] was “Dose-dependent effect” throughout.

Regarding `Cc1nc(N2C(=O)C(O)=C(C(=O)c3cccs3)C2c2cccs2)sc1C` (stereo unspecified), the inhibition entry in experiment [9], in [1], in experiment [3], in experiment [11], in experiment [12] and in experiment [15] was “Dose-dependent effect” each time. In addition, the inhibition entry in [16] is “Dose-dependent effect”. Besides, the inhibition result in experiment [10], in experiment [13] and in [14] was “Active” each time. The IC50 (as a rule, the point on the concentration scale where inhibition reaches its midpoint) in experiment [2] came to 2.6 µM.

Turning to `Cc1nc(N2C(=O)C(O)=C(C(=O)c3cccs3)C2c2ccccc2)sc1C` (stereo unspecified), the inhibition result in [1] and in experiment [3] was “Dose-dependent effect” in each case. This compound registered a half-maximal inhibitory concentration (IC50) in experiment [2] of 7 µM. Besides, the inhibition result in [13] was “Active”.

For `Cc1nc(N2C(=O)C(O)=C(C(=O)c3ccccc3)C2c2cccs2)sc1C` (stereo unspecified), the inhibition result in [1] and in experiment [3] was “Dose-dependent effect” throughout. For the same compound, in experiment [2], half-maximal inhibition (IC50) was put at 21.8 µM.
